Converted amounts (≈) assume the structure as drawn. Blank lines part the entries; values can stand above or below the compound they belong to.
Legend:
[1] = Volume of distribution at steady state in rat plasma at 1 mg/kg, iv; assay type: ADME, organism-based; settings: read-out: Vdss
[2] = Volume of distribution at steady state in rat blood at 1 mg/kg, iv; assay type: ADME, organism-based; settings: read-out: Vdss
[3] = Clearance in rat blood at 1 mg/kg, iv; assay type: ADME, organism-based; settings: in vivo
[4] = Oral bioavailability in rat plasma at 10 mg/kg; assay type: ADME, organism-based
[5] = tested on: OCI-Ly10; assay: Cytotoxicity against human OCI-LY10 cells assessed as reduction in cell viability after 72 hrs by CellTiter-Glo luminescent assay; assay type: functional, cell-based; settings: OCI-Ly10, 72 h
[6] = Inhibition of recombinant UAE (unknown origin) in presence of ATP at Km concentration by HTRF assay; set-up: species or system Homo sapiens
[7] = target: Carbonic anhydrase 1 (Homo sapiens, UniProt P00915); assay: Inhibition of human erythrocyte CA1 using fluorescein diacetate as substrate at […] by fluorometric esterase assay
[8] = Half life in rat plasma at 1 mg/kg, iv; assay type: ADME, organism-based
[9] = Dissociation constant , pKa of the compound; assay type: physicochemical
[10] = Apparent permeability across apical to basolateral side in human Caco2 cells; assay type: ADME, cell-based; settings: Caco-2
[11] = tested on: HCT-116; assay: Cytotoxicity against human HCT116 cells assessed as reduction in cell viability after 72 hrs by CellTiter-Glo luminescent assay; assay type: functional, cell-based; settings: HCT-116, 72 h
[12] = Half life in rat blood at 1 mg/kg, iv; assay type: ADME, organism-based
[13] = target: T1, SUMO-activating enzyme (Homo sapiens, UniProt Q9UBT2); assay: Inhibition of SAE in human HCT116 cells assessed as reduction in redistribution of SUMO2/3 proteins from nucleus to cytosol incubated for 4 hrs by immunofluorescence assay; assay type: cell-based, HCT-116
Summary of the method: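 HCT-116 cells exposed to compound across a concentration range for 4 h, then stained with anti-SUMO2/3 monoclonal antibody. Automated imaging scored the nuclear (inner) to cytoplasmic (outer) SUMO2/3 ratio. IC50 taken from the dose response.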

[14] = Oral bioavailability in rat blood at 10 mg/kg; assay type: ADME, organism-based
[15] = AUC in rat blood at 10 mg/kg, po; assay type: ADME, organism-based; set-up: dose 10 mg/kg
[16] = target: Carbonic anhydrase 2 (Homo sapiens, UniProt P00918); assay: Inhibition of recombinant human CA2 expressed in Escherichia coli using fluorescein diacetate as substrate at […] by fluorometric esterase assay
[17] = AUC in rat plasma at 10 mg/kg, po; assay type: ADME, organism-based; set-up: dose 10 mg/kg
[18] = AUC in rat blood at 1 mg/kg, iv; assay type: ADME, organism-based; set-up: dose 1 mg/kg
[19] = Apparent permeability across basolateral to apical side in human Caco2 cells; assay type: ADME, cell-based; settings: Caco-2
[20] = Solubility of compound in 10% hydroxypropyl-beta-cyclodextrin after 24 hrs; assay type: physicochemical
[21] = target: T2, NEDD8 activating enzyme (Homo sapiens, UniProt Q8TBC4); assay: Inhibition of recombinant NAE (unknown origin) in presence of ATP at Km concentration by HTRF assay; assay type: protein-complex assay
T2 sequence (Q8TBC4 whole entry): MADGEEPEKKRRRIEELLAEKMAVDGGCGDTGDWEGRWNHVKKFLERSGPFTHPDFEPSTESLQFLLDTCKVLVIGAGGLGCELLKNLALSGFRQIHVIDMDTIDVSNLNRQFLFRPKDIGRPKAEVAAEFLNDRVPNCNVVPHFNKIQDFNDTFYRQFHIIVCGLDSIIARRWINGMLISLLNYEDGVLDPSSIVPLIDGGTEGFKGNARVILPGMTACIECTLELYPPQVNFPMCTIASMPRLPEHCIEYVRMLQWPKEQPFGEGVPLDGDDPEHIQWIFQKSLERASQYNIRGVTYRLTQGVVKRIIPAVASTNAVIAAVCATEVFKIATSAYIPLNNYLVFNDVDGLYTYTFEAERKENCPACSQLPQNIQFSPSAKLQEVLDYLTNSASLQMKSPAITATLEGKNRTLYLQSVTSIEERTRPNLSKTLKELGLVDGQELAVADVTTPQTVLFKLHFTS
T2 sequence (Q13564 whole entry): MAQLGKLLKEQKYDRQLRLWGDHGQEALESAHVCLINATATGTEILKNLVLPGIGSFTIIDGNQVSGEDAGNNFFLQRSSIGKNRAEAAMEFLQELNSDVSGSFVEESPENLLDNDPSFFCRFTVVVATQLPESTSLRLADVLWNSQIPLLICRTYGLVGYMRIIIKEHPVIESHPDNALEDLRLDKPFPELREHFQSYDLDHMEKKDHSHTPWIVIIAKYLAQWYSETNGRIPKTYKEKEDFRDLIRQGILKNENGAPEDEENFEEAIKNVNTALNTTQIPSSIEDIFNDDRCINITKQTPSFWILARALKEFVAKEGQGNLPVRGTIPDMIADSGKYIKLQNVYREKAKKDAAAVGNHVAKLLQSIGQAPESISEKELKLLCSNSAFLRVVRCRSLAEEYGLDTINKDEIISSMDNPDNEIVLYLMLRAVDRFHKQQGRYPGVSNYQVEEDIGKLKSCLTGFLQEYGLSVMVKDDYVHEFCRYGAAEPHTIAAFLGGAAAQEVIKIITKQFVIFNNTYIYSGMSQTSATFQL

[22] = AUC in rat plasma at 1 mg/kg, iv; assay type: ADME, organism-based; set-up: dose 1 mg/kg
[23] = target: T1, SUMO-activating enzyme; assay: Inhibition of recombinant SAE (unknown origin) assessed as reduction in transfer of SUMO1 to UBC9 using SUMO1 as a substrate in presence of ATP at Km concentration by HTRF assay; assay type: protein-complex assay
Summary of the method: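 HTRF transthiolation assay measuring transfer of SUMO1 to UBC9, the E2 for SAE.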

[24] = Clearance in rat plasma at 1 mg/kg, iv; assay type: ADME, organism-based; settings: in vivo
[25] = Efflux ratio of apparent permeability across basolateral to apical side over apical to basolateral side in human Caco-2 cells; assay type: ADME, cell-based
[26] = Lipophilicity, logD of compound at pH 7.4; assay type: physicochemical; settings: buffer
[27] = target: T2, NEDD8 activating enzyme; assay: Inhibition of NAE in human HCT116 cells assessed as reduction in conjugation of Nedd8 […] by Western blot analysis; assay type: cell-based, HCT-116
Summary of the method: (§1)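 HCT116 cells, quantitative Western blot of E2–UBL conjugates. Read-outs were SUMO–UBC9 for SAE, ubiquitin–[…] for UAE and Nedd-8–[…] for NAE.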

[28] = target: T1, SUMO-activating enzyme; assay: Inhibition of SAE (unknown origin) using SUMO1 as substrate incubated for 60 mins in presence of ATP and PPi by pyrophosphate exchange assay; assay type: protein-complex assay
Summary of the method: (§2)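 Pyrophosphate exchange assay of E1 activity at 1 mM ATP. Substrates were SUMO1 or SUMO2 for SAE, Ub for UAE and Nedd-8 for NAE.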

[29] = target: T1, SUMO-activating enzyme; assay: Inhibition of SAE (unknown origin) using SUMO2 as substrate incubated for 60 mins in presence of ATP and PPi by pyrophosphate exchange assay; assay type: protein-complex assay; summary of the method: as §2
[30] = Inhibition of UAE (unknown origin) using Ub as substrate incubated for 60 mins in presence of ATP and PPi by pyrophosphate exchange assay; set-up: species or system Homo sapiens; summary of the method: as §2
[31] = target: T1, SUMO-activating enzyme; assay: Inhibition of SAE in human HCT116 cells assessed as reduction in conjugation of SUMO proteins to UBC9 by Western blot analysis; assay type: cell-based, HCT-116; summary of the method: as §1
[32] = target: T2, NEDD8 activating enzyme; assay: Inhibition of NAE (unknown origin) using Nedd-8 as substrate incubated for 60 mins in presence of ATP and PPi by pyrophosphate exchange assay; assay type: protein-complex assay; summary of the method: as §2
[33] = tested on: HCT-116; assay: Antitumor activity against human HCT116 cells xenografted in sc dosed NCr nude mouse assessed as tumor growth inhibition administered twice per day for 21 days by vernier caliper method; assay type: functional, organism-based; settings: dose 150.0 mg/kg, time 21.0 day
Summary of the method: (§3)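 Female NCr nude mice with HCT-116 tumors, n = 10/arm, dosed subcutaneously until Day 21. Schedules were BID x21 (days 1–21) or BID BIW (days 1, 4, 8, 11, 15, 18, 21).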

[34] = tested on: HCT-116; assay: Antitumor activity against human HCT116 cells xenografted in sc dosed NCr nude mouse assessed as tumor growth inhibition administered on day 1, 2, 8, 9, 15, […] and […] by vernier caliper method; assay type: functional, organism-based; settings: dose 150.0 mg/kg, time 21.0 day
[35] = tested on: HCT-116; assay: Antitumor activity against human HCT116 cells xenografted in sc dosed NCr nude mouse assessed as tumor growth inhibition administered on day 1, 4, 8, 11, 15, 18 and 21 by vernier caliper method; assay type: functional, organism-based; settings: dose 200.0 mg/kg, time 21.0 day; summary of the method: as §3
[36] = target: T1, SUMO-activating enzyme; assay: Inhibition of SAE in human HCT116 cells assessed as redistribution of SUMO2/3 proteins from nucleus to cytosol preincubated for 2 hrs followed by compound washout and measured after 8 hrs by immunofluorescence assay; assay type: cell-based, HCT-116
Summary of the method: (§4)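 Washout format of the SUMO2/3 immunofluorescence assay in HCT116 cells. Cells were exposed to a range of concentrations for 2 h, then washed free of compound.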

[37] = target: T1, SUMO-activating enzyme; assay: Inhibition of SAE in human HCT116 cells assessed as redistribution of SUMO2/3 proteins from nucleus to cytosol preincubated for 2 hrs followed by compound washout and measured immediately by immunofluorescence assay; assay type: cell-based, HCT-116; summary of the method: as §4

T1 sequence (Q9UBE0 whole entry): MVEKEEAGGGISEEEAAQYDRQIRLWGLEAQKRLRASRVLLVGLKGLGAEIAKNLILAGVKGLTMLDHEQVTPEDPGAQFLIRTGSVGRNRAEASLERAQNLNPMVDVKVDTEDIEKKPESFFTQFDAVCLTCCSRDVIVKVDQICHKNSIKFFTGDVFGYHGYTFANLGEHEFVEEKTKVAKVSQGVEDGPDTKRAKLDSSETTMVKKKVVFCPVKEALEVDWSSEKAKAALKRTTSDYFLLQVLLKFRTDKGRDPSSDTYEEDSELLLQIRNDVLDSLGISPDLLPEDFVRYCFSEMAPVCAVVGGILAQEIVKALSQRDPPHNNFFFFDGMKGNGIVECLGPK
T1 sequence (Q9UBT2 whole entry): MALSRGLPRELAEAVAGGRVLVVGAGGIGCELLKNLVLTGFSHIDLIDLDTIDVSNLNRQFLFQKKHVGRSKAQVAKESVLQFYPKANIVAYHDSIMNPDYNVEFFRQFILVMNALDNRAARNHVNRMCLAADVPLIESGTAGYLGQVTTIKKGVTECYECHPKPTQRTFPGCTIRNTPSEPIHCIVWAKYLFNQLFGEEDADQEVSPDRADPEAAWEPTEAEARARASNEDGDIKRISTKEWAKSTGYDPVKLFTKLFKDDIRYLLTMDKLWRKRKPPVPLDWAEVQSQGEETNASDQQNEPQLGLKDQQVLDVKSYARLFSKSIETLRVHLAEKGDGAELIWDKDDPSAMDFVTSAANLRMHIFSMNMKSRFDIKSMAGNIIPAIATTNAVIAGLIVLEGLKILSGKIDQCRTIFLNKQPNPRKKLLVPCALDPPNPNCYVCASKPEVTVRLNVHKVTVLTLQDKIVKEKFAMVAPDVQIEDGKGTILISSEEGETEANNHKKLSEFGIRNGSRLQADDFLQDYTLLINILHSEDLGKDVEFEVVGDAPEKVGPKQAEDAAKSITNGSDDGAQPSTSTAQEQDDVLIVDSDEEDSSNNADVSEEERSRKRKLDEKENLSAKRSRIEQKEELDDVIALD
Chain of Carbonic anhydrase 1 (P00915 whole entry): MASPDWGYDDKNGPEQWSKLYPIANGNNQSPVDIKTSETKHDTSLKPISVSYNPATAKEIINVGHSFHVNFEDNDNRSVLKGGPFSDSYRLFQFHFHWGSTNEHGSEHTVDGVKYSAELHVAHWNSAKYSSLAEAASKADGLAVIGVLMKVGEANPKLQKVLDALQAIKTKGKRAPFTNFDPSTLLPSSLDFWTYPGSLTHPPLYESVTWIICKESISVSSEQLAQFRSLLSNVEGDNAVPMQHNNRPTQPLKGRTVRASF

IC50 [27]: > 5000 nM
IC50 [6]: > 1000 nM
IC50 [30]: > 1000 nM
IC50 [21]: 190 nM
IC50 [32]: 2600 nM
SMILES: NS(=O)(=O)OC[C@H]1C[C@@H](Nc2ncncc2C(=O)c2ccn(Cc3ccccc3)n2)C[C@@H]1O
IC50 [28]: 11 nM
IC50 [29]: 69 nM
IC50 [13]: 71 nM
IC50 [31]: 13 nM
IC50 [23]: 2 nM

IC50 [6]: > 1000 nM
IC50 [21]: > 1000 nM
SMILES: NS(=O)(=O)OC[C@H]1C[C@@H](Nc2ncncc2C(=O)c2cc(C3NCCc4ccc(Cl)cc43)c(Cl)s2)C[C@@H]1O (stereo partly drawn)
IC50 [13]: 7 nM
IC50 [36]: 17 nM
IC50 [23]: 0.4 nM
IC50 [37]: 9 nM

IC50 [6]: > 1000 nM
IC50 [21]: 198 nM
SMILES: NS(=O)(=O)OC[C@H]1C[C@@H](Nc2ncncc2C(=O)c2cc([C@@H]3OCCc4ccccc43)cs2)C[C@@H]1O
IC50 [13]: 4 nM
IC50 [36]: 39 nM
IC50 [23]: 0.4 nM
IC50 [37]: 5 nM

IC50 [6]: > 1000 nM
IC50 [21]: 235 nM
SMILES: Cc1sc(C(=O)c2cncnc2N[C@@H]2C[C@H](COS(N)(=O)=O)[C@@H](O)C2)cc1C(N)c1cccc(Cl)c1 (stereo partly drawn)
IC50 [13]: 16 nM
IC50 [36]: 38 nM
IC50 [23]: 0.2 nM
IC50 [37]: 19 nM

Continued, compound first:

SMILES: Cc1sc(C(=O)c2cncnc2N[C@@H]2C[C@H](COS(N)(=O)=O)[C@@H](O)C2)cc1C1OCCc2ccc(Cl)cc21 (stereo in doubt)
Vd [1]: 5 L/kg
Vd [2]: 0.2 L/kg
clearance [3]: 1.67 mL/min/kg
bioavailability [4]: 18%
EC50 [5]: 4 nM
IC50 [6]: > 1000 nM
IC50 [7]: 50 nM
half-life [8]: 1.5 h
pKa [9]: 3.5
Papp A→B [10]: 4 ×10⁻⁶ cm/s
EC50 [11]: 110 nM
half-life [12]: 4 h
IC50 [13]: 3 nM
bioavailability [14]: 19%
AUC [15]: 24.1 µM·h
IC50 [16]: 10 nM
AUC [17]: 0.6 µM·h
AUC [18]: 12.5 µM·h
Papp B→A [19]: 64 ×10⁻⁶ cm/s
solubility at 24 h [20]: 100 µg/mL (≈ 173 µM)
IC50 [21]: 386 nM
AUC [22]: 0.3 µM·h
IC50 [23]: 0.4 nM
clearance [24]: 86.7 mL/min/kg
efflux ratio [25]: > 16
logD [26]: 1.9

SMILES: NS(=O)(=O)OC[C@H]1C[C@@H](Nc2ncncc2C(=O)c2ccn(Cc3cccc(Br)c3)n2)C[C@@H]1O
Vd [1]: 5.1 L/kg
Vd [2]: 0.1 L/kg
clearance [3]: 1.67 mL/min/kg
bioavailability [4]: 7.1%
EC50 [5]: 55 nM
IC50 [7]: 50 nM
half-life [8]: 0.9 h
pKa [9]: 3.6
Activity [33]: Dose-Dependent Effect
Papp A→B [10]: 1.2 ×10⁻⁶ cm/s
Activity [34]: Dose-Dependent Effect
EC50 [11]: 90 nM
half-life [12]: 1.2 h
bioavailability [14]: 6.9%
AUC [15]: 10.8 µM·h
AUC [17]: 0.1 µM·h
AUC [18]: 19.1 µM·h
Papp B→A [19]: 64 ×10⁻⁶ cm/s
IC50 [21]: 228 nM
AUC [22]: 0.4 µM·h
Activity [35]: Dose-Dependent Effect
clearance [24]: 85 mL/min/kg
logD [26]: 2.6

SMILES: NS(=O)(=O)OC[C@H]1C[C@@H](Nc2ncncc2C(=O)c2cc(C(O)c3cccc(Cl)n3)c(Cl)s2)C[C@@H]1O (stereo partly drawn)
IC50 [6]: > 1000 nM
IC50 [13]: 14 nM
IC50 [21]: 340 nM
IC50 [36]: 142 nM
IC50 [23]: 0.2 nM
IC50 [37]: 16 nM

Source: ChEMBL document CHEMBL4834402, “Discovery of TAK-981, a First-in-Class Inhibitor of SUMO-Activating Enzyme for the Treatment of Cancer” (J Med Chem, 2021)
